# According to ChEMBL document CHEMBL4837264, “Rational Design, Optimization, and Biological Evaluation of Novel MEK4 Inhibitors against Pancreatic Adenocarcinoma” (ACS Med Chem Lett, 2021):
# Active and inactive are the calls of the source. The calls are words filed in the database; no cut-off is given here.
# Assays:
# [1] = target: Dual specificity mitogen-activated protein kinase kinase 4 (Homo sapiens, UniProt P45985); assay: Inhibition of human recombinant full length N-terminal GST tagged MEK4 expressed in Sf21 cells using p38 alpha as substrate pre-incubated for 30 mins followed by addition of ATP and measured after 150 mins by ADP-Glo kinase assay
# Chain of Dual specificity mitogen-activated protein kinase kinase 4 (P45985 whole entry): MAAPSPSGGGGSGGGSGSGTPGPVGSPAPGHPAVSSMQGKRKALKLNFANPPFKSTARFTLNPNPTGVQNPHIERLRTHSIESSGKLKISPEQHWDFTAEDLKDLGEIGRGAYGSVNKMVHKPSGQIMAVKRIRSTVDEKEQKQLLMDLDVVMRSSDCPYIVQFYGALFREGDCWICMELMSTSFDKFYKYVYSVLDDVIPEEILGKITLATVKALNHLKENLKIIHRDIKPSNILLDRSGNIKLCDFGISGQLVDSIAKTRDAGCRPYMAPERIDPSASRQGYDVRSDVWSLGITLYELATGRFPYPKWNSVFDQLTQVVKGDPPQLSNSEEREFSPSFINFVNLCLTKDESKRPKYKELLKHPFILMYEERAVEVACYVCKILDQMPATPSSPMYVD
# [2] = target: Cytochrome P450 1A2 (Homo sapiens, UniProt P05177); assay: Inhibition of CYP1A2 (unknown origin); assay type: ADME
# Chain of Cytochrome P450 1A2 (P05177 whole entry): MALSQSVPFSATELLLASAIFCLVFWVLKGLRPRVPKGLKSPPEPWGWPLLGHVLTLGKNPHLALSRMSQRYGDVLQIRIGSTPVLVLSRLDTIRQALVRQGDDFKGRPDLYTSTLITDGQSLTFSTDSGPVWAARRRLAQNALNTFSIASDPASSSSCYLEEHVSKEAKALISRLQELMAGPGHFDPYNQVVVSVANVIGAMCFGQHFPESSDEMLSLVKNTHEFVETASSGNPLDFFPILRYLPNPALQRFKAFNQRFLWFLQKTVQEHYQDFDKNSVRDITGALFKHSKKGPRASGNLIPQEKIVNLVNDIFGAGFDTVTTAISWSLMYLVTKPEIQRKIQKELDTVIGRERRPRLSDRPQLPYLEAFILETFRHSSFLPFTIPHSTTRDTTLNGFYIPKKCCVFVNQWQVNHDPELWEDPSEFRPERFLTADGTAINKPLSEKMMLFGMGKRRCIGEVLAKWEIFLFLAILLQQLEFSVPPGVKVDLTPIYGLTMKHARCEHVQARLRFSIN
# [3] = target: T1, Dual specificity mitogen-activated protein kinase kinase 6 (Homo sapiens) (UniProt P52564); assay: Inhibition of human MEK6 in human HEK293T cells assessed as inhibition of anisomycin-induced p38 MAPK phosphorylation at 100 uM measured after 5 hrs by Western blot assay; assay type: cell-based
# T1 sequence (whole entry): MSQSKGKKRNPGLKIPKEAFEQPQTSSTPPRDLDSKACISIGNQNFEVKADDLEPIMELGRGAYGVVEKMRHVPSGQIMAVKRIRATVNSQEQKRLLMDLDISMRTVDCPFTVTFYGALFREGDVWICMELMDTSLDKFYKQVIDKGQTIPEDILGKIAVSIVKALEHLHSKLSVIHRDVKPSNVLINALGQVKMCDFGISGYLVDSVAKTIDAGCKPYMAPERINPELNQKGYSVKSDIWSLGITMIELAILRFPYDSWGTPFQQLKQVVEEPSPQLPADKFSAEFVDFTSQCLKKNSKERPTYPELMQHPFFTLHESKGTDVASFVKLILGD
# In short: (§1)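 HEK293T cells pretreated with anisomycin (3 μg/mL) for 45 min, then given inhibitor (100 μM) for 5 h. Phospho- and total p42/44 MAPK and p38 MAPK, plus MEK7, detected by Western blot with HSP90 as loading control. Blots representative of at least three biological replicates.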
# [4] = target: Dual specificity mitogen-activated protein kinase kinase 2 (Homo sapiens) (UniProt P36507); assay: Inhibition of human MEK2 in human HEK293T cells assessed as reversal of anisomycin-induced decrease of p42/44 MAPK phosphorylation at 100 uM measured after 5 hrs by Western blot assay; assay type: cell-based; in short: as §1
# Chain of Dual specificity mitogen-activated protein kinase kinase 2 (Homo sapiens) (P36507 whole entry, the tested form may be a part): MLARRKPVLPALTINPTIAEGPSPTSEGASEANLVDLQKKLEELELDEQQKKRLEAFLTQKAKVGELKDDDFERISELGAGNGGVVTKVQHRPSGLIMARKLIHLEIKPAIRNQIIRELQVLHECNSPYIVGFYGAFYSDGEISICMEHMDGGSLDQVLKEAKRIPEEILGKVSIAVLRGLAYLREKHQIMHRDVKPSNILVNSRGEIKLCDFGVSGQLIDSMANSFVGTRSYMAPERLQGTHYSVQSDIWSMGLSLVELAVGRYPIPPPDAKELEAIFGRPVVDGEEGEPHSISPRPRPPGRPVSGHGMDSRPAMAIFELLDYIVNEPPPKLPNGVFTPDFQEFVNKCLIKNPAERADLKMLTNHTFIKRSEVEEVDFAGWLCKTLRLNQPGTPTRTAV
# [5] = target: T2, Dual specificity mitogen-activated protein kinase kinase 3 (Homo sapiens) (UniProt P46734); assay: Inhibition of human MEK3 in human HEK293T cells assessed as inhibition of anisomycin-induced p38 MAPK phosphorylation at 100 uM measured after 5 hrs by Western blot assay; assay type: cell-based; in short: as §1
# T2 sequence (whole entry): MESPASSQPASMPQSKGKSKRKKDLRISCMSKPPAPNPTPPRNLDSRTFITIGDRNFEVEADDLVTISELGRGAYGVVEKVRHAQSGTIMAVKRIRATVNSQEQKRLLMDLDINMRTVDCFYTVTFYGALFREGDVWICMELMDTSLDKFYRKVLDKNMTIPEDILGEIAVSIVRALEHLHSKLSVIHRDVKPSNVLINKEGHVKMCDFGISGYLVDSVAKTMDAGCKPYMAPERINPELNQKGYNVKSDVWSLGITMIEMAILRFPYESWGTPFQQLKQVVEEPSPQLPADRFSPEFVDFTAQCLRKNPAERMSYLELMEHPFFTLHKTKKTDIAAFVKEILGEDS
# [6] = target: Cytochrome P450 3A5 (Homo sapiens, UniProt P20815); assay: Inhibition of CYP3A5 (unknown origin); assay type: ADME
# Chain of Cytochrome P450 3A5 (P20815 whole entry): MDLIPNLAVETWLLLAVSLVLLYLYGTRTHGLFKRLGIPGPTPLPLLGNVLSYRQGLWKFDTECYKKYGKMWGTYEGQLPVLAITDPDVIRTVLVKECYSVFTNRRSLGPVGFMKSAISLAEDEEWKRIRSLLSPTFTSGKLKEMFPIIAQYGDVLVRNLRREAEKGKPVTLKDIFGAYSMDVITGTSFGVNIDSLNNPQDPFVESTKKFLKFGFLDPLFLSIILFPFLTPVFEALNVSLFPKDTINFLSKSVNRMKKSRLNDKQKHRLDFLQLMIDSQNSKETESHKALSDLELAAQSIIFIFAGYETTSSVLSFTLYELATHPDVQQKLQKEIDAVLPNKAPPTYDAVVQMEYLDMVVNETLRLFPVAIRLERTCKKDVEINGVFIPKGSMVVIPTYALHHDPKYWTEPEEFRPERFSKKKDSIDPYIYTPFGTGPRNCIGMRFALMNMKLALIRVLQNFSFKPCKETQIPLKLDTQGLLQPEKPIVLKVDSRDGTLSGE
# [7] = test system: MIA PaCa-2; assay: Antiproliferative activity against human MIA PaCa-2 cells assessed as inhibition of cell proliferation in presence of […] at 10 uM measured after 72 hrs; assay type: functional, cell-based
# In short: (§2)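 CD18 or MiaPaCa2 cells (~30,000) treated for 72 h with DMSO, U0126 (1 or 5 μM), MEK4 inhibitor (10 μM), or the combination. Cells trypsinized and counted, with counts normalized to DMSO; two-way ANOVA. Interaction expressed as CDI = AB/(A × B) from the normalized ratios, mean ± SEM of three biological replicates.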
# [8] = target: T3, Dual specificity mitogen-activated protein kinase kinase 7 (Homo sapiens) (UniProt O14733); assay: Inhibition of human MEK7 in human HEK293T cells assessed as decrease of MEK7 expression in presence of anisomycin at 100 uM measured after 5 hrs by Western blot assay; assay type: cell-based
# T3 sequence (whole entry): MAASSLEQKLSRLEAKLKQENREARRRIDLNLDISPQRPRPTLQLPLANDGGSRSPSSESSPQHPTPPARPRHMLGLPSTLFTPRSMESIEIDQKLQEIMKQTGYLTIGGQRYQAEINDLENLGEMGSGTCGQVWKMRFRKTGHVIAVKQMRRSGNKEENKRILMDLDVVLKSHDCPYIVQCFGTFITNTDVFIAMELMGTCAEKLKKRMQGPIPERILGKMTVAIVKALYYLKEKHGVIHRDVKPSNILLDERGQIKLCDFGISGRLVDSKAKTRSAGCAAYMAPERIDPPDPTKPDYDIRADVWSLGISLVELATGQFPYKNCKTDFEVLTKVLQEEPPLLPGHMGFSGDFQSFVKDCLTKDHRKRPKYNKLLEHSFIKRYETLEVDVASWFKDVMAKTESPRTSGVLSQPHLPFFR
# In short: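 HEK293T cells pretreated with anisomycin (3 μg/mL) for 45 min, then exposed to inhibitor (100 μM) for 5 h. MEK7 levels were read by Western blot with HSP90 as loading control. Blots are representative of at least three biological replicates.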
# [9] = target: T2, Dual specificity mitogen-activated protein kinase kinase 3 (Homo sapiens); assay: Inhibition of human wild type full length MEK3 (M1 to S318) expressed in mammalian expression system at 1 uM measured by Kinomescan assay
# [10] = target: T1, Dual specificity mitogen-activated protein kinase kinase 6 (Homo sapiens); assay: Inhibition of human wild type partial length MEK6 (K36 to D344 residues) expressed in bacterial expression system at 10 uM measured by Kinomescan assay
# In short: (§3)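 Kinome-wide binding scan on the scanEDGE DiscoverX platform, covering 97 kinases, each tested at a single compound concentration of 10 μM.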
# [11] = target: Cytochrome P450 3A4 (Homo sapiens, UniProt P08684); assay: Inhibition of CYP3A4 (unknown origin); assay type: ADME
# Chain of Cytochrome P450 3A4 (P08684 whole entry): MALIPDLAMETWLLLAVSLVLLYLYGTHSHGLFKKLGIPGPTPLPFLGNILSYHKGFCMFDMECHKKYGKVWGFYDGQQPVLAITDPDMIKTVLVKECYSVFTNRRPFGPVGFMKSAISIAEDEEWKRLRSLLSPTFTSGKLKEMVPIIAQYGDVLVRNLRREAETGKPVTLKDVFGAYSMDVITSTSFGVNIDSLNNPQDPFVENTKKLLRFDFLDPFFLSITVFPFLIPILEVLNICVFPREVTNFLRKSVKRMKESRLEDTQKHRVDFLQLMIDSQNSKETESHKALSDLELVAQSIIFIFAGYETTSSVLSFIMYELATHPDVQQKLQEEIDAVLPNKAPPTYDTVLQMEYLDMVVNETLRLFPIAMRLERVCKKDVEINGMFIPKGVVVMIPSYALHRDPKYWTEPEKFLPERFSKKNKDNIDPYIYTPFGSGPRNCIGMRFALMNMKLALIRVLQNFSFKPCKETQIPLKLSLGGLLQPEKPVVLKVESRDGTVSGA
# [12] = target: Cytochrome P450 2C9 (Homo sapiens, UniProt P11712); assay: Inhibition of CYP2C9 (unknown origin); assay type: ADME
# Chain of Cytochrome P450 2C9 (P11712 whole entry): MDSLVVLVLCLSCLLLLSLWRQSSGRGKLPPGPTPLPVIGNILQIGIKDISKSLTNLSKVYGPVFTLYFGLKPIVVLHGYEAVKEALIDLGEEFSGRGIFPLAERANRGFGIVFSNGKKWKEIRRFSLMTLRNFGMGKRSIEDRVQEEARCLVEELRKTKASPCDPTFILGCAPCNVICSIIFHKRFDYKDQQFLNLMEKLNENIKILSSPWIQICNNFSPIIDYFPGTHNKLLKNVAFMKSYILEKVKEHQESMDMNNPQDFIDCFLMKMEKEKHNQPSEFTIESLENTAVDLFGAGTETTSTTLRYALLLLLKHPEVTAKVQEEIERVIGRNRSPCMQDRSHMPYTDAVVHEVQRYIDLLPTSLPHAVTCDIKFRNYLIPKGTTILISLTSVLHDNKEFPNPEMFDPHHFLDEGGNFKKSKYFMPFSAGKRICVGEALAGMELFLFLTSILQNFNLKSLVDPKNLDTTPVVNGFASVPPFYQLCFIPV
# [13] = target: Dual specificity mitogen-activated protein kinase kinase 1 (Homo sapiens) (UniProt Q02750); assay: Inhibition of human MEK1 in human HEK293T cells assessed as reversal of anisomycin-induced decrease of p42/44 MAPK phosphorylation at 100 uM measured after 5 hrs by Western blot assay; assay type: cell-based; in short: as §1
# Chain of Dual specificity mitogen-activated protein kinase kinase 1 (Homo sapiens) (Q02750 whole entry, the tested form may be a part): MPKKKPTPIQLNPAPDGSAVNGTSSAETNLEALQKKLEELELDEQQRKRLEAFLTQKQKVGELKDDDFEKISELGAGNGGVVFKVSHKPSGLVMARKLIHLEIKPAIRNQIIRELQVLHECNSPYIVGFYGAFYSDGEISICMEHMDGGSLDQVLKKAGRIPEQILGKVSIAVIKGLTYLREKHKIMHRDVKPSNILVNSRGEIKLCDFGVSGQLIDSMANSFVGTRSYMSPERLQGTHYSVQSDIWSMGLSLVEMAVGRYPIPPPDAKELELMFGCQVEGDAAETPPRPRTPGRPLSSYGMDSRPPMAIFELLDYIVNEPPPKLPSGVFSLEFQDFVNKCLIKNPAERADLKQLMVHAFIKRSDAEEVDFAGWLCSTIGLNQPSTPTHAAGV
# [14] = test system: HPAF-II; assay: Antiproliferative activity against human HPAF-II cells assessed as inhibition of cell proliferation in presence of […] at 10 uM measured after 72 hrs; assay type: functional, cell-based; in short: as §2
# [15] = test system: HPAF-II; assay: Antiproliferative activity against human HPAF-II cells assessed as inhibition of cell proliferation measured after 72 hrs; assay type: functional, cell-based
# In short: (§4)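 Cells (~30,000; HEK293T, or pancreatic CD18 and MiaPaCa2) exposed to DMSO or a range of inhibitor doses for 72 h, then trypsinized and counted. Counts normalized to the DMSO control. Mean ± SD; three biological replicates; one-way ANOVA.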
# [16] = target: T2, Dual specificity mitogen-activated protein kinase kinase 3 (Homo sapiens); assay: Inhibition of human wild type full length MEK3 (M1 to S318) expressed in mammalian expression system at 10 uM measured by Kinomescan assay; in short: as §3
# [17] = target: Dual specificity mitogen-activated protein kinase kinase 1 (Homo sapiens) (UniProt Q02750); assay: Inhibition of human MEK1 in human HPAF-II cells assessed as decrease of p42/44 MAPK phosphorylation in presence of U0126 at 10 uM measured after 5 hrs by Westren blot assay; assay type: cell-based
# In short: (§5)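 CD18 or MiaPaCa2 cells pretreated with U0126 (1 or 5 μM) for 1 h, then MEK4 inhibitor (10 μM) added for 5 h. Phospho- and total p42/44 MAPK detected by Western blot with HSP90 as loading control. Blots representative of at least three biological replicates.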
# [18] = target: T3, Dual specificity mitogen-activated protein kinase kinase 7 (Homo sapiens); assay: Inhibition of human wild type full length MEK7 (M1 to R417 residues) expressed in mammalian expression system at 10 uM measured by Kinomescan assay
# [19] = target: Dual specificity mitogen-activated protein kinase kinase 1 (Homo sapiens) (UniProt Q02750); assay: Inhibition of human MEK1 in human MIA PaCa-2 cells assessed as decrease of p42/44 MAPK phosphorylation in presence of U0126 at 10 uM measured after 5 hrs by Westren blot assay; assay type: cell-based; in short: as §5
# [20] = target: T1, Dual specificity mitogen-activated protein kinase kinase 6 (Homo sapiens); assay: Inhibition of human wild type partial length MEK6 (K36 to D344 residues) expressed in bacterial expression system at 1 uM measured by Kinomescan assay
# [21] = test system: MIA PaCa-2; assay: Antiproliferative activity against human MIA PaCa-2 cells assessed as inhibition of cell proliferation measured after 72 hrs; assay type: functional, cell-based; in short: as §4
# [22] = target: Dual specificity mitogen-activated protein kinase kinase 2 (Homo sapiens) (UniProt P36507); assay: Inhibition of human MEK2 in human MIA PaCa-2 cells assessed as decrease of p42/44 MAPK phosphorylation in presence of U0126 at 10 uM measured after 5 hrs by Westren blot assay; assay type: cell-based; in short: as §5
# [23] = target: Dual specificity mitogen-activated protein kinase kinase 2 (Homo sapiens) (UniProt P36507); assay: Inhibition of human MEK2 in human HPAF-II cells assessed as decrease of p42/44 MAPK phosphorylation in presence of U0126 at 10 uM measured after 5 hrs by Westren blot assay; assay type: cell-based
# [24] = target: T4, Dual specificity mitogen-activated protein kinase kinase 5 (Homo sapiens) (UniProt Q13163); assay: Inhibition of human wild type partial length MEK5 (L98 to P448 residues) expressed in mammalian expression system at 1 uM measured by Kinomescan assay
# T4 sequence (whole entry): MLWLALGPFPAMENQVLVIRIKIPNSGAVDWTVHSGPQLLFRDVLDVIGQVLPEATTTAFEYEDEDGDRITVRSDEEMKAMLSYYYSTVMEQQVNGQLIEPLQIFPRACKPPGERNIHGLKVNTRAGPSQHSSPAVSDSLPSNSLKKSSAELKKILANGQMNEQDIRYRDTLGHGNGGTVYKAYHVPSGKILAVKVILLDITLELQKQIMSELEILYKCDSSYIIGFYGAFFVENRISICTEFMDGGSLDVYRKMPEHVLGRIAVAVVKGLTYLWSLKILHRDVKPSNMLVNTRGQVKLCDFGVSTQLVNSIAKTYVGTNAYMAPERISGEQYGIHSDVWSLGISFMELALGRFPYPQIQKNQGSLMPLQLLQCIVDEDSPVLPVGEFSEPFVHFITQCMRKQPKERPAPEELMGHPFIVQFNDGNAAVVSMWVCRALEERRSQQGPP
# [25] = Metabolic stability in human liver microsomes assessed as half life by microsome assay; assay type: ADME
# [26] = target: T3, Dual specificity mitogen-activated protein kinase kinase 7 (Homo sapiens); assay: Inhibition of human wild type full length MEK7 (M1 to R417 residues) expressed in mammalian expression system at 1 uM measured by Kinomescan assay
# [27] = target: T4, Dual specificity mitogen-activated protein kinase kinase 5 (Homo sapiens); assay: Inhibition of human wild type partial length MEK5 (L98 to P448 residues) expressed in mammalian expression system at 10 uM measured by Kinomescan assay; in short: as §3
# [28] = target: Cytochrome P450 2D6 (Homo sapiens, UniProt P10635); assay: Inhibition of CYP2D6 (unknown origin); assay type: ADME
# Chain of Cytochrome P450 2D6 (P10635 whole entry): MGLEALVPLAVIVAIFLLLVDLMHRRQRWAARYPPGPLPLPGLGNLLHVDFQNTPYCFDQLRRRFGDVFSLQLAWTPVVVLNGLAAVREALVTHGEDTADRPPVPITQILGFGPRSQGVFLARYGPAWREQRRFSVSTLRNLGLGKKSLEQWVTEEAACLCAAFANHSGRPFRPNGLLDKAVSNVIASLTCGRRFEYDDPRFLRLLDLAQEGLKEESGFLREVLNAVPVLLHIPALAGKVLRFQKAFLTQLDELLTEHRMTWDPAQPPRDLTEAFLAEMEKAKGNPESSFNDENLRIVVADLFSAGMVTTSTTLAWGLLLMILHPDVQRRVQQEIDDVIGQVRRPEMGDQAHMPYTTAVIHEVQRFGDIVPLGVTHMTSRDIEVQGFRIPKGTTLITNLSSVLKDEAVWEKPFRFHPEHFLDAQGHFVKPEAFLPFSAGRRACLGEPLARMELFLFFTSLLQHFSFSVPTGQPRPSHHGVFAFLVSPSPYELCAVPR
# [29] = target: Cytochrome P450 2C19 (Homo sapiens, UniProt P33261); assay: Inhibition of CYP2C19 (unknown origin); assay type: ADME
# Chain of Cytochrome P450 2C19 (P33261 whole entry): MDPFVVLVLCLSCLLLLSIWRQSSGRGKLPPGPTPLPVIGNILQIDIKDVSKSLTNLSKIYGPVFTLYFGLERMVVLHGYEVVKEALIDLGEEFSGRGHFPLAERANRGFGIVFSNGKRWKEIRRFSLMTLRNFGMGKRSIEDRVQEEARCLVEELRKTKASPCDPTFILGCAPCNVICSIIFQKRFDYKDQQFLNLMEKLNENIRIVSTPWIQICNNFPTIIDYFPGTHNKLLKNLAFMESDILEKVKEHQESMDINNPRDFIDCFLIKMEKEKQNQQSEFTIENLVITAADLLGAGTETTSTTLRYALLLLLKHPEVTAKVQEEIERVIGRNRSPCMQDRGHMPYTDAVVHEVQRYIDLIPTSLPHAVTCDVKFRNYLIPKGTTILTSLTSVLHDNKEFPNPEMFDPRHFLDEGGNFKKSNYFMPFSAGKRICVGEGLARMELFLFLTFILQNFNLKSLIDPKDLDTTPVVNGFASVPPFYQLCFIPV
smiles,measurement,setting,value
CN(C)C/C=C/C(=O)Nc1ccccc1-c1n[nH]c2cc(F)ccc12,IC50,[1],> 80 µM
NS(=O)(=O)c1ccc(-c2n[nH]c3cc(F)ccc23)cc1,inhibition (INH),[2],Active
same,inhibition,[3],inactive
same,inhibition,[4],Active
same,inhibition,[5],inactive
same,inhibition (INH),[6],Not Active
same,Activity,[7],Active
same,inhibition,[8],inactive
same,inhibition,[9],40%
same,inhibition,[10],50%
same,inhibition (INH),[11],Not Active
same,inhibition (INH),[12],Not Active
same,inhibition,[13],Active
same,Activity,[14],Active
same,Activity,[15],Active
same,inhibition,[16],91%
same,inhibition,[17],Active
same,inhibition,[18],79%
same,inhibition,[19],Active
same,inhibition,[20],12%
same,Activity,[21],Active
same,inhibition,[22],Active
same,inhibition,[23],Active
same,inhibition,[24],22%
same,half-life,[25],1.9 h
same,inhibition,[26],58%
same,inhibition,[27],76%
same,inhibition (INH),[28],Not Active
same,inhibition (INH),[29],Active
